# Hits are enriched below; roughly 2% of the tested compounds scored in any of these assays.
# CHRM1 agonist – agonists of human M1 muscarinic receptor. P11229. CHO-K1 hM1, Fluo-8 calcium fluorescence, agonist mode; 0% DMSO, 100% acetylcholine EC100. activation, % at 3 µM. 360,000 tested, 0.33% active;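 active = activation above the run's mean compound activation plus 3 SD, cut at about 16% in these data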;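 note: peak over basal fluorescence ratio within a 140 s kinetic read after compound addition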
# Target sequence (P11229 whole entry, looked up): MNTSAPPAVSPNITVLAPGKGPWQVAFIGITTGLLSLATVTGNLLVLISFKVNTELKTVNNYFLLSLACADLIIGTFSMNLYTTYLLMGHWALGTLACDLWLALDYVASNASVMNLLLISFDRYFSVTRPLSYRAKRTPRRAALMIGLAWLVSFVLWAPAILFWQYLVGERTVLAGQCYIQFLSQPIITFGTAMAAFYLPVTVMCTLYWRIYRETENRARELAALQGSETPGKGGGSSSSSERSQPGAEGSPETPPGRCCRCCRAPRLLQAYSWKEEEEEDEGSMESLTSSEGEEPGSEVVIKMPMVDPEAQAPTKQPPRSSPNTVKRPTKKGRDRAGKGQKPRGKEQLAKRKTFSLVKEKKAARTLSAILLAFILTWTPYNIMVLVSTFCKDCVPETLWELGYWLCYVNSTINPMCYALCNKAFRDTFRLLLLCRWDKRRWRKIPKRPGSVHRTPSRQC
# M1 PAM – potentiates human M1 receptor response to acetylcholine; CHO-K1 hM1, Fluo-8 calcium fluorescence, ACh EC20; 0% = ACh EC20, 100% = maximal ACh; activation, % at 3 µM; P11229; 360,000 tested, 0.088% active; in the data active = activation above about 19%, passing the limit was not always enough
# CHRM5 agonist – agonists of human muscarinic M5 receptor (CHRM5); P08912; CHO-K1 hM5 cells, Fluo-8 calcium fluorescence; 0% DMSO wells, 100% maximal acetylcholine response; activation, % at 3 µM; 360,000 tested, 0.19% active; AID 624037;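 active = activation above the run's mean over test compounds plus 3 SD, cut at about 23% in these data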;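 note: signal is peak over basal fluorescence ratio across the kinetic read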
# CHRM1 antagonist – antagonists of human M1 muscarinic receptor. CHO-K1 hM1, Fluo-8 calcium fluorescence, ACh EC80 antagonist. 360,000 tested, 1.3% active. P11229. inhibition, % at 3 µM;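 active = percent inhibition above its own plate's cutoff, namely the mean of that plate's compound wells plus 3 SD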;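 note: peak over basal fluorescence ratio during 140 s after agonist addition; 0% = ACh EC80 plus DMSO and 100% = DMSO alone without agonist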
# CHRM5 PAM – positive allosteric modulators of human muscarinic M5 receptor; AID 624038; P08912; CHO-K1 hM5, Fluo-8 calcium, ACh EC20 PAM; 0% = ACh EC20, 100% = ACh EC100; activation, % at 3 µM; 360,000 tested, 0.3% active;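 active = activation above the run cutoff, the mean activation of all test compounds plus 3 SD, cut at about 18% in these data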
#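 Assay system: CHO-K1 hM5 cells / Incubation: Fluo-8 loading 80 min at 37 °C plus 30 min room temperature / Technique: Fluo-8 calcium dye fluorescence, kinetic read / Repeats: single replicate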
# M5 antag – CHRM5 antagonism in calcium assay | P08912 | CHO-hM5 cells, Fluo-8 calcium fluorescence, ACh EC80 | inhibition, % at 3 µM | 360,000 tested, 0.59% active;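 active = inhibition above a per-plate cutoff, the mean of that plate's test compounds plus 3 SD, cut at about 27% in these data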;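 note: 0% = acetylcholine EC80 with DMSO and 100% = DMSO without agonist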
# * marks the source's active call; other numbers are inactive results; x = no result given.
SMILES,CHRM1 agonist,M1 PAM,CHRM5 agonist,CHRM1 antagonist,CHRM5 PAM,M5 antag
CCOC(=O)C(C(=O)OCC)c1cc(Br)c2noc3c2c1C(=O)c1ccccc1-3,7.7,2.0,6.2,35.4*,2.9,33.5*
CC(C)C[C@H]1CN([C@@H](CC(C)C)CN2CCCC2CN2C(=S)NC[C@@H]2Cc2ccccc2)C(=S)N1CCc1ccccc1 (stereo not given in full),x,x,2.4,x,4.1,-10.5
COc1ccccc1-c1ccc(/C=C2/C=C(C)OC2=O)o1,-3.0,11.9,-1.6,-14.0,1.6,1.0
CN1CCc2c(sc3nc(SCC(N)=O)n(-c4ccccc4)c(=O)c23)C1,-4.9,2.9,1.1,-1.8,6.3,-1.9
CN(Cc1ccccc1)C(=O)c1ncn2c1C(=O)N(C)CC2,-1.6,0.1,1.2,-2.6,1.8,3.3
CC1CCN(C(C)C(=O)Nc2ccc(S(=O)(=O)N3CCCC3)cc2)CC1 (stereo not given),-8.6,-30.4,-10.1,100.6*,-38.3,14.1
CCOC(=O)c1ccc(S(=O)(=O)n2c(=O)oc3ccccc32)cc1,-0.2,-23.2,8.3,31.2*,-19.2,19.5
O=C(CSc1ccccc1F)NCC(c1ccco1)N1CCCCC1 (stereo not given),-8.0,-11.8,-2.3,8.0,-4.0,-5.8
NC(Cc1ccc(C(F)(F)F)cc1)c1csc(Nc2ccc(C(=O)c3ccccc3)cc2)n1 (stereo not given),0.9,9.4,5.8,4.1,12.7,-10.1
CCN1/C(=C\C(=S)Nc2ccccc2)Sc2ccccc21,-7.7,-5.8,1.1,8.5,-6.1,12.9
CCc1ccc2oc(-c3ccc(OC)cc3)cc(=Nc3c(C)n(C)n(-c4ccccc4)c3=O)c2c1,-4.8,-21.6,-10.9,46.9*,-18.6,6.2
O=C(CC1CCC1)Nc1cccc2c([N+](=O)[O-])cccc12,-2.5,19.4,-6.7,-23.3,-11.2,27.5*
CCCCCC[n+]1ccccc1/C=C/c1ccc(N(C)C)cc1,29.5*,-32.9,42.5*,74.0*,-21.4,63.5*
COCC1CCCN(Cc2nc(Cc3ccccc3)no2)C1 (stereo not given),-0.6,10.5,0.1,12.1,3.8,-1.8
Fc1cc(Cl)cc2ccc(-c3ccccc3)nc12,-3.8,-3.9,0.3,7.1,-3.4,-3.0
O=C(COC(=O)c1ccc(O)cc1)Nc1ccccc1-c1ccccc1,-2.2,-16.4,2.2,28.9,-19.0,35.2*
COc1ccc(C(=O)n2nc(C)c(Br)c2C)cc1,-2.1,11.3,-9.6,-13.2,20.9*,-10.0
Cc1ccccc1C(=O)NCCCCc1ccccc1,-5.9,6.0,-5.3,-5.8,-3.7,4.0
COC(=O)[C@@]1(Sc2ccc(C)cc2)CC(=O)N[C@@H]1c1ccc(C(F)(F)F)cc1,x,x,4.4,x,2.4,-2.4
CCC(C)N(CCNC(=O)c1ccc2c(c1)NC(=O)c1ccccc1S2)C1CCCCC1 (stereo not given),-2.9,-22.9,-9.8,55.7*,-12.6,12.8
COc1ccc(C2=NOC(Cn3nc(C(=O)NCc4ccco4)cc3-c3ccccc3)C2)cc1 (stereo not given),0.5,-20.8,4.4,33.2*,-29.4,10.2
COC(=O)c1ccc(CNC(=O)COC(=O)CCN2C(=O)C3CC=CCC3C2=O)cc1 (stereo not given),-3.8,5.7,-0.5,-5.7,-3.2,10.2
CN(C)C(CNC(=O)c1cccc(NS(=O)(=O)c2ccc(Br)cc2)c1)c1ccco1 (stereo not given),-7.1,-26.5,-8.3,69.5*,-23.5,8.1
CCOCCn1ccc2c(OCC(=O)Nc3cc(OC)ccc3OC)cccc2c1=O,-3.8,-8.2,-0.3,8.3,-13.2,4.6
COc1ccc(S(=O)(=O)N2CCCCCC2)cc1C(=O)N(C)Cc1ccc(F)cc1,-2.3,25.1*,-0.6,-17.5,-4.8,3.5
SMILES,CHRM1 agonist,M1 PAM,CHRM5 agonist,CHRM1 antagonist,CHRM5 PAM,M5 antag
COc1c(C)cc(C(=O)C2CCCN(Cc3ccc(Oc4ncccn4)cc3)C2)cc1C (stereo not given),-1.2,-18.7,-12.9,35.2*,-9.1,6.3
COc1cc([N+](=O)[O-])ccc1NC(=O)Nc1ccc2c(c1)OCCO2,-0.2,6.2,4.3,3.0,22.0*,11.3
CSc1cccc(NS(=O)(=O)c2ccccc2)c1,-3.4,2.5,-4.1,-3.1,-6.5,1.1
O=C(C[n+]1ccccc1)Nc1ccc(Oc2ccccc2)cc1,-5.7,-22.9,-15.2,90.9*,-26.2,5.9
CC(C)(C)NC(=O)c1ccccc1-c1nc2ccccc2s1,18.0*,5.3,-2.2,-5.2,0.4,5.5
COc1ccc(NCc2nnc(SCC(=O)c3ccc(OC)cc3)n2C)cc1,-5.8,5.8,-2.0,-2.0,36.2*,33.2*
O=C(CN1CCCCC1)Nc1ccccc1,-4.5,4.9,-0.7,-5.7,-2.4,-1.4
O=C(/C=C1\NC2(CCCC2)Cc2ccccc21)C(=O)N/N=C/c1ccc(O)c(O)c1,16.9*,18.8,4.0,-10.5,-6.9,10.8
COc1ccc(NC(=O)CN2CCC(n3c(C)nc4cc(F)ccc43)CC2)c(OC)c1,-0.1,12.5,-5.1,-16.4,-1.3,-2.5
Cc1ccc(C(OCC(C)(C)C[N+](C)(C)C)c2ccccc2)cc1 (stereo not given),-12.8,-34.0,-11.0,99.1*,-21.2,93.8*
CN(CC(=O)Nc1ccc(C(N)=O)cc1)CC(=O)Nc1ccccc1Br,4.2,4.7,6.4,-6.5,-1.4,-9.0
O=C1NC[C@H](c2ccccc2)OC(=O)[C@@H](Cc2ccc(F)cc2)CC/C=C/C[C@H]1CC(=O)N(CCO)Cc1ccccc1,-2.7,-16.4,4.7,32.1*,-39.1,21.1
NC(=O)CCC(NC(=S)Nc1ccccc1)C(=O)O (stereo not given),-2.2,1.9,-2.5,-2.7,-10.3,11.9
CNC(=O)c1[nH]cnc1C(=O)NCC(=O)OCc1ccccc1,0.3,-5.5,8.2,6.9,-16.9,9.4
CCCn1ncc(CN2CCCC(C(=O)c3cccc(OC(C)C)c3)C2)c1C (stereo not given),-6.6,-25.0,-18.9,99.2*,-25.0,15.5
COc1cc(NC(=O)N2CCc3nc(Nc4cc(Cl)cc(Cl)c4)ncc3C2)cc(OC)c1OC,-6.8,-5.8,-1.8,5.8,-6.0,8.2
O=Cc1ccc(-c2ccccc2C(=O)O)o1,-0.1,11.1,-0.3,4.6,-5.3,11.2
COc1ccc(CCNc2nc(C)nc3c2oc2ccccc23)cc1OC,5.2,-12.6,7.4,30.2,-20.7,32.5*
COc1ccc(C(=O)NNC(=S)NC(=O)c2ccc(OC)cc2)cc1,23.4*,-13.4,19.9,11.4,-12.8,12.4
Nc1nc(NCCN2CCOCC2)nc(NCc2ccccc2)c1[N+](=O)[O-],-4.0,5.2,1.5,-3.3,-2.3,17.4
C[C@@H]1CN([C@@H](C)CO)C(=O)CCCn2nncc2CO[C@H]1CN(C)C(=O)Nc1ccnc(N2CCOCC2)c1,-3.5,3.1,-0.7,-4.7,-1.7,9.1
CCC(C(=O)Nc1ccc(C)cc1)c1ccccc1 (stereo not given),-3.2,-2.3,-2.1,7.5,-1.9,7.4

# Screening data: PubChem, The Scripps Research Institute Molecular Screening Center
